Reference: article PMC6701634 (Cell, 2018)

Legend:
CKIα [1] = target: CKIα (Homo sapiens, UniProt P48729); test: KINOMEscan binding assay; conditions: Figure 1C
CKIδ = CKIδ (Homo sapiens, UniProt P48730); test: KINOMEscan binding assay; conditions: Figure 1C
CKIε = CKIε (Homo sapiens, UniProt P49674); test: KINOMEscan binding assay; conditions: Figure 1C
GSK3α/β = test: KINOMEscan binding assay; conditions: Figure 1C
CDK7 = CDK7 (Homo sapiens, UniProt P50613); test: KINOMEscan binding to transcriptional kinases; conditions: for CDK7 Kd (direct binding affinity): Figure 4D
CDK9 = CDK9 (Homo sapiens, UniProt P50750); test: KINOMEscan binding to transcriptional kinases; conditions: for CDK9 Kd (direct binding affinity): Figure 4D
p53 in RKO cells = test: Western blot of RKO cells treated with A-series inhibitors; type: cell-based, human; conditions: 18 hr
Outline: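 RKO cells grown in DMEM with 10% serum. Treated 18 hr with test compounds at several concentrations or DMSO. Lysates immunoblotted.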

[2] = tested on: primary human leukemia cells from 5 individual patients; test: Ex vivo killing of primary human leukemia cells; type: cell-based; conditions: 18–20 hr; for leukemia cell apoptosis: comparable inhibitor concentrations
Outline: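 BM mononuclear cells from newly diagnosed, untreated AML patients, isolated by Ficoll after BM biopsy. Used fresh or frozen; frozen cells thawed straight into IMDM with 50% FBS plus DNaseI. Viability stained with Annexin V and 7AAD after blocking with 20% human serum.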

CDK8 = CDK8 (Homo sapiens, UniProt P49336); test: KINOMEscan binding to transcriptional kinases; conditions: Figure S4B
CDK13 = CDK13 (Homo sapiens, UniProt Q14004); test: KINOMEscan binding to transcriptional kinases; conditions: Figure S4B
CDK11a = CDK11a (Homo sapiens, UniProt Q9UQ88); test: KINOMEscan binding to transcriptional kinases; conditions: Figure S4B
CDK11b = CDK11b (Homo sapiens, UniProt P21127); test: KINOMEscan binding to transcriptional kinases; conditions: Figure S4B
CDK19 = CDK19 (Homo sapiens, UniProt Q9BWU1); test: KINOMEscan binding to transcriptional kinases; conditions: Figure S4B
[3] = tested on: primary leukemic BM cells isolated from MLL-AF9-induced AML mice; test: Ex vivo apoptosis; type: cell-based, mouse; conditions: 18 hr, Annexin V-positive cells
Outline: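 Leukemic mice (>80% GFP+ in PB); BM flushed from femur and tibia, erythrocytes lysed, cells strained. Cells cultured in StemPro-34 with 10 ng/ml IL3, IL6, TPO and SCF, 1.5*10^5 cells per well. Treated 16–18 hr, 5% CO2, with DMSO stocks diluted 1:1000; DMSO-only control. Stained with Annexin V-PE and 7AAD; flow read-out of GFP and PE. Triplicates, mean ± SD.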

[4] = tested on: heavy burden MLL-AF9 leukemic mice; test: Acute in vivo anti-leukemic effect, single oral dose; set-up: species or system mouse
Outline: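 MLL-AF9-IRES-GFP retrovirus-transduced BM cells were passaged through sublethally irradiated (500 rad) mice. 50,000 GFP+ BM cells were then injected IV into irradiated (250 rad) C57BL/6 WT mice aged 8–12 weeks. Mice with >80% GFP+ cells in PB got a single oral dose (e.g. 10 or 20 mg/kg) or vehicle and were sacrificed at short time points (5–6 or 16 hr). Read-outs: […], absolute BM GFP+ blast counts, H&E sections and blood smears; mean ± SD, N ≥ 3.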

[5] = tested on: MV4–11 cells (DDR, p53, MDM2, MYC, MCL1); test: Western blot of MV4–11 cells; type: cell-based, human; conditions: 6.5 hr
Outline: (§1)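 MV4–11 cells were exposed to test compounds at set concentrations or DMSO for 6.5 hr and analysed by western blot, with PP2Ac as loading control.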

[6] = tested on: MYC, MDM2, AXIN2, CCND1 mRNA in MV4–11 cells; test: qPCR mRNA analysis of MV4–11 cells; type: cell-based, human; conditions: 4 hr; A51 2μM, A86 2μM, BTX161 25μM
Outline: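 MV4–11 cells were treated for 4 hr with test compounds or DMSO, and transcripts were measured by qPCR. Three replicates (N = 3) were run, given as mean ± SD and compared by Student's t test.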

[7] = tested on: Pol II CTD phosphorylation at Ser2 and Ser5; test: Western blot of Pol II CTD phosphorylation, primary mouse AML cells; type: cell-based; conditions: ex vivo 6 hr
Outline: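 Primary spleen cells from MLL-AF9 AML mice treated ex vivo for 6 hr with test compounds at several concentrations or DMSO. DMSO stocks diluted 1:1000 into medium. Immunoblot with PP2Ac as loading control.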

[8] = tested on: Pol II CTD phosphorylation at Ser2 and Ser5; test: Western blot of Pol II CTD phosphorylation, MV4–11 cells; type: cell-based; conditions: MV4–11 human AML cells
Myc, Mdm2, Mcl1 mRNA = test: qPCR analysis of mouse primary AML BM cells; type: cell-based; conditions: 1 μM, 4 hr ex vivo
Outline: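 Primary BM AML cells from MLL-AF9 mice treated ex vivo for 4 hr with 1 μM test compound or DMSO (stocks diluted 1:1000). Myc, Mdm2, Mcl1 and Axin2 transcripts measured by qPCR. N = 3, mean ± SD, Student's t test.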

[9] = tested on: mouse splenic AML cells (MLL-AF9); test: Rapid-hit ex vivo AML killing assay; type: cell-based; conditions: 5 mins exposure, washout, further incubation
Outline: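 Mouse AML cells were plated at 1.5 × 10^5 per 0.15 mL in StemPro-34 with IL3, IL6, TPO and SCF (10 ng/ml each) at 5% CO2. Test compound was added from DMSO stock diluted 1:1000, with DMSO alone as control. At the set times cells were spun, resuspended in drug-free medium and kept for 18 hr total. Cells were stained with Annexin V-PE/7AAD and read by flow for GFP and PE.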

[10] = tested on: cKit^HiCD11b^Low progenitors from Tet2^−/−;Flt3^ITD mice; test: Ex vivo apoptotic killing of Tet2−/−; type: cell-based, mouse; conditions: 16 hr after treatment
CKIα [11] = test: Western blot of CKIα degradation in human AML cells; type: cell-based; conditions: MV4–11 cells, 6.5 hr
Outline: as §1

[12] = tested on: MV4–11 cells (pSer2/5 CTD, DDR, p53, MDM2, caspase 3); test: Western blot of MV4–11 cells, single and combination treatment; type: cell-based, human; conditions: for DDR, p53, MDM2 and caspase 3 activation: MV4–11, single agent (BTX161 6 hr, iCDK9 4 hr, THZ1 4 hr)
Outline: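 MV4–11 cells treated at several concentrations, alone or combined: CKIα degrader for 6 hr, CDK9 inhibitor for 4 hr, CDK7 inhibitor for 4 hr. Lysates immunoblotted, with PP2Ac as loading control.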

normal C57BL/6 mice = test: 7-day daily treatment for maximal tolerated dose; type: in vivo, mouse; conditions: 7 days

Chain of CDK9 (P50750 whole entry): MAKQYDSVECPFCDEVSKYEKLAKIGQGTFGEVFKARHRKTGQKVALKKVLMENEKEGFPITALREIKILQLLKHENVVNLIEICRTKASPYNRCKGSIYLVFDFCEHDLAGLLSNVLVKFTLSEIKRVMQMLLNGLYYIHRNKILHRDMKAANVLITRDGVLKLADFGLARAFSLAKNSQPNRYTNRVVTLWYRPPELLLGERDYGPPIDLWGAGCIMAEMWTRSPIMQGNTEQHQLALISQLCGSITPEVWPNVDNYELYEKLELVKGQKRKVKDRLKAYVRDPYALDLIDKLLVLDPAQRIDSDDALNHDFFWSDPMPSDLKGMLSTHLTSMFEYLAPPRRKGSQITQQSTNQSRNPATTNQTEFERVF
Chain of CDK7 (P50613 whole entry): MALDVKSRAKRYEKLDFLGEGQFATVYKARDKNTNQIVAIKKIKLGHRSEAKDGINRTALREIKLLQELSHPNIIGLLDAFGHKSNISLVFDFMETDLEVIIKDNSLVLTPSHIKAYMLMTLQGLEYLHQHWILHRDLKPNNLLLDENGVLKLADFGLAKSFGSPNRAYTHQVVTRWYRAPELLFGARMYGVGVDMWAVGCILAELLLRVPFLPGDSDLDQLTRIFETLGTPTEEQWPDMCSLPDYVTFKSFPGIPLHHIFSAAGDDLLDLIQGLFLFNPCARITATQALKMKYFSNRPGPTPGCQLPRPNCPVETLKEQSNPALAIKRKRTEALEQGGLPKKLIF
Chain of CKIδ (P48730 whole entry): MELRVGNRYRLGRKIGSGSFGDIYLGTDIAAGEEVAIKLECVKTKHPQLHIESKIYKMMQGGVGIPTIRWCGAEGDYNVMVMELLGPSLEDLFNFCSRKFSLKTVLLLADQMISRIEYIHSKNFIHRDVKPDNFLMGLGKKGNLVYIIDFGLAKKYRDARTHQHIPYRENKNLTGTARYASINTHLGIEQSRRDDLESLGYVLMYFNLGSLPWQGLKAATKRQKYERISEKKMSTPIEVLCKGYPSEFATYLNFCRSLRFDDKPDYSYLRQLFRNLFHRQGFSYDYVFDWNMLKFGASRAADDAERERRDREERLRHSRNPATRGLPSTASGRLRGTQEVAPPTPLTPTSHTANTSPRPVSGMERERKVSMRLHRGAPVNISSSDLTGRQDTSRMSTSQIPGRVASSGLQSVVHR
Chain of CKIα (Homo sapiens, UniProt P48729) (P48729 whole entry): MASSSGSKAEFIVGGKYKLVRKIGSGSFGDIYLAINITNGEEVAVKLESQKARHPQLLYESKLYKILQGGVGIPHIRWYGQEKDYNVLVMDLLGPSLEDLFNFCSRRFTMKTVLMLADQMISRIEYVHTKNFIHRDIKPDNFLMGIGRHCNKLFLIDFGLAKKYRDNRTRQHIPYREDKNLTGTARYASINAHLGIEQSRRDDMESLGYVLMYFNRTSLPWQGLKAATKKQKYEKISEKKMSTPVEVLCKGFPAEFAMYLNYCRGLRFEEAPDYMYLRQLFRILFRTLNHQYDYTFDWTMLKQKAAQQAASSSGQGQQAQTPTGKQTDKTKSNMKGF
Chain of CDK8 (P49336 whole entry): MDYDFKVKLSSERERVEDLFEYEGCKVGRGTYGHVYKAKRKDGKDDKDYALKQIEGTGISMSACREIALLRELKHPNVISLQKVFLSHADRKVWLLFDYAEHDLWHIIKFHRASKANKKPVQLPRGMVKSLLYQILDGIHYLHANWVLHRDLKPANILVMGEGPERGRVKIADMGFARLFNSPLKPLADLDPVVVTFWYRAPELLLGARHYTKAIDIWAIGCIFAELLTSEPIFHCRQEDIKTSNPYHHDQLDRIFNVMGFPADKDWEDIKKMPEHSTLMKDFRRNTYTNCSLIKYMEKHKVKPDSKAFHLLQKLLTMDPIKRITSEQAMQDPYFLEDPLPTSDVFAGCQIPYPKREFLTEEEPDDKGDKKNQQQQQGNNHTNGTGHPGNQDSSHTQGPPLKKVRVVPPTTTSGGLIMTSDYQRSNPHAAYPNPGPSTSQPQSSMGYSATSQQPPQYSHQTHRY
Chain of CKIε (P49674 whole entry): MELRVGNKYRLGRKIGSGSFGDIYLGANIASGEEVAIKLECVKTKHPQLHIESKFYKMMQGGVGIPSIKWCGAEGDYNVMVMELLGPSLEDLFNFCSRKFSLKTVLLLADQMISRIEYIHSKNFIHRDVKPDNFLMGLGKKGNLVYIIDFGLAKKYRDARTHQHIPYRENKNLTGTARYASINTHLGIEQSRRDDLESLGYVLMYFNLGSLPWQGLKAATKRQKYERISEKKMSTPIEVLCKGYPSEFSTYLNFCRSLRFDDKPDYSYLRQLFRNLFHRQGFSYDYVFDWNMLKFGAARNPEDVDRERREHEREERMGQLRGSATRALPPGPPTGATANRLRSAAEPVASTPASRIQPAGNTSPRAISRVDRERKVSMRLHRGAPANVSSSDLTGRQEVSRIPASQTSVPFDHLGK
Chain of CDK11b (P21127 whole entry): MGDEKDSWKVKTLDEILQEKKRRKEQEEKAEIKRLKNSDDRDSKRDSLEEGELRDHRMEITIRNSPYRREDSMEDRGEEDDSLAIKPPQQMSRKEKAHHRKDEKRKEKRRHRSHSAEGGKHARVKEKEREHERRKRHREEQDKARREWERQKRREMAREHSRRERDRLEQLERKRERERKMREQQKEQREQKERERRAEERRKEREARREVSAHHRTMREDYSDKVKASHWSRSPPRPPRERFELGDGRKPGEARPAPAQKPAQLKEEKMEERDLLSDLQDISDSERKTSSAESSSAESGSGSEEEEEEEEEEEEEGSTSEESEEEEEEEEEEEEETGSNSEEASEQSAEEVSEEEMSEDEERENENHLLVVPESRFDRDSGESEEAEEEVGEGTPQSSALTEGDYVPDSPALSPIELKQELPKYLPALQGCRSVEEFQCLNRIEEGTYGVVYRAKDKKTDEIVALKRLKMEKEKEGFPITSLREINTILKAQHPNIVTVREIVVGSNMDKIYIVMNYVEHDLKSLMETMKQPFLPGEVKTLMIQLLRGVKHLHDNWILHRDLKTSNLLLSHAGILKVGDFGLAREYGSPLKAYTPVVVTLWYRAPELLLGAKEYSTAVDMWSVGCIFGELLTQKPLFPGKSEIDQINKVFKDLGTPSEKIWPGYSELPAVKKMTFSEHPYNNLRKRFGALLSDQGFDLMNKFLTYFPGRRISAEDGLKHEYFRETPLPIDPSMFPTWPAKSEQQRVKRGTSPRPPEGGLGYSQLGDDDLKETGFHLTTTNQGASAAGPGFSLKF
Chain of CDK11a (Q9UQ88 whole entry): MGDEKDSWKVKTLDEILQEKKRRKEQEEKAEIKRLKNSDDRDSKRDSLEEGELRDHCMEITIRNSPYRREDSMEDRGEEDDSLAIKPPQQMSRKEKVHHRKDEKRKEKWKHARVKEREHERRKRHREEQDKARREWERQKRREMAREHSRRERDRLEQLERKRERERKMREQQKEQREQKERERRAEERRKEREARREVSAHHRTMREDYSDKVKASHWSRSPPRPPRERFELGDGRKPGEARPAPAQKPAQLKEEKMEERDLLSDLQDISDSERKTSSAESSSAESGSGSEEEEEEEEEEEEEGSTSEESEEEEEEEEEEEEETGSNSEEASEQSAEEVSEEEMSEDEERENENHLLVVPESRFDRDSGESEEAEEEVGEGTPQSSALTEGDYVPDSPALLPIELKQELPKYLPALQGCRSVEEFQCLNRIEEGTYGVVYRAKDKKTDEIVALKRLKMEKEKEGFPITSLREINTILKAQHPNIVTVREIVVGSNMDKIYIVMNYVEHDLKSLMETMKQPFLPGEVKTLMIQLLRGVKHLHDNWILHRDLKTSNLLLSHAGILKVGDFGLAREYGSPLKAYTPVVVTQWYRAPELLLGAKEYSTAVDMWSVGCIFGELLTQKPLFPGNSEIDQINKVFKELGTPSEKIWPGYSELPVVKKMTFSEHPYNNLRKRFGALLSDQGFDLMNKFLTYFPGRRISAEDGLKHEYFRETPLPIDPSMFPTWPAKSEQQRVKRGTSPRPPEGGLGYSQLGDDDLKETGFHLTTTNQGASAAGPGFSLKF
Chain of CDK19 (Q9BWU1 whole entry): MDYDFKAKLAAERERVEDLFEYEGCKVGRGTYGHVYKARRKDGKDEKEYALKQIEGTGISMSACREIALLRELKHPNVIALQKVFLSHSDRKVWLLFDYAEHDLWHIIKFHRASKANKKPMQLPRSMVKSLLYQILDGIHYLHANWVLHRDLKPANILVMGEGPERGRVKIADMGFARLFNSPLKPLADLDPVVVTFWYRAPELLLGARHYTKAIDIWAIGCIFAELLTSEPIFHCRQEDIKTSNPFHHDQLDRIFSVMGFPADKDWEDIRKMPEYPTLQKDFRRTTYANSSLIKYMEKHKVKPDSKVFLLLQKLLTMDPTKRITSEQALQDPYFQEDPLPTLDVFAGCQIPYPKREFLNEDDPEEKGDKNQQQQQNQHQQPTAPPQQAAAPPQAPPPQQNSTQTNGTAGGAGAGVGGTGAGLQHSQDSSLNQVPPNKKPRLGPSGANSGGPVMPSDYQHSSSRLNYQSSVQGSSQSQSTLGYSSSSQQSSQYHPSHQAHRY

## Cn1ncc(-c2nc(N[C@H]3CC[C@H](n4cccn4)CC3)ncc2Cl)c1CC1CC1 [A64, N-((1R,4R)-4-(1H-pyrazol-1-yl)cyclohexyl)-5-chloro-4-(5-(cyclopropylmethyl)-1-methyl-1H-pyrazol-4-yl)pyrimidin-2-amine]
CKIα [1]
  CKIα affinity: low CKIα affinity
CKIδ
  affinity to CKIδ: high affinity
CKIε
  affinity to CKIε: high affinity
GSK3α/β
  GSK3α/β affinity: high GSK3α/β affinity
CDK7
  CDK7 Kd (direct binding affinity): moderately
CDK9
  CDK9 Kd (direct binding affinity): poorly
p53 in RKO cells
  p53 induction: only induces p53 at a high concentration
[2]
  leukemia cell apoptosis: but not by A64 or midostaurin

## Cn1ncc(-c2nc(NC3CCC(N)CC3)ncc2F)c1CC1CC1 [A86, (1R,4R)-N^1-(4-(5-(cyclopropylmethyl)-1-methyl-1H-pyrazol-4-yl)-5-fluoropyrimidin-2-yl)cyclohexane-1,4-diamine]
CDK7
  CDK7 Kd (direct binding affinity): low nM Kd values
CDK7; Figure S4B
  inhibition of CDK7 (TFIIH) in binding screen: high inhibition
CDK9
  CDK9 Kd (direct binding affinity): low nM Kd values
CDK9; Figure S4B
  inhibition of CDK9 (P-TEFb) in binding screen: high inhibition
CDK8
  inhibition of CDK8 in binding screen: hardly any inhibition
CDK13
  inhibition of CDK13 in binding screen: hardly any inhibition
CDK11a
  inhibition of CDK11a in binding screen: hardly any inhibition
CDK11b
  inhibition of CDK11b in binding screen: hardly any inhibition
CDK19
  inhibition of CDK19 in binding screen: hardly any inhibition
[3]
  concentration highly effective in inducing leukemia cell apoptosis: ≤ 160 nM
[4]; 16 hr post single oral dose
  leukemic cell counts (GFP+) in BM and peripheral blood: 5%–10%
[4]; A51 20 mg/kg 3 and 6 hr, A86 10 mg/kg 5 hr, spleen AML cells WB
  in vivo signaling in leukemic cells after single oral treatment: phospho-CTD inhibition with downregulation of MCL1 and activation of p53, DDR, and caspase 3
[5]
  effect on DDR, p53, MDM2, MYC, MCL1 protein levels (WB): abolished the expression of MYC, MDM2, and the anti-apoptotic oncogene MCL1
[6]
  effect on mRNA expression (MYC, MDM2, Wnt targets): marked reduction in mRNA expression of MYC and MDM2
[7]
  Pol II CTD phosphorylation at Ser2 and Ser5: marked reduction
[8]
  Pol II CTD phosphorylation at Ser2 and Ser5: marked reduction
Myc, Mdm2, Mcl1 mRNA
  Myc, Mdm2, and Mcl1 mRNA expression: significant reduction of Myc, Mdm2, and Mcl1 mRNA expression
[9]
  AML cell killing after short exposure: sufficient to induce significant AML cell killing
[10]
  ex vivo apoptotic killing of cKit^HiCD11b^Low progenitors: superior to midostaurin
[2]
  leukemia cell apoptosis: leukemia cell apoptosis
[2]; read-out: IC50 of killing effect, all 5 patient samples
  IC50: 20 to 50 nM

## Cc1cccc2c1CN([C@H]1CCCC(=O)NC1=O)C2=O [BTX161, (S)-3-(4-methyl-1-oxoisoindolin-2-yl)azepane-2,7-dione]
CKIα [11]
  CKIα degradation: mediates degradation of CKIα better than lenalidomide
[5]
  effect on DDR, p53, MDM2, MYC, MCL1 protein levels (WB): activates DDR and p53, while stabilizing the p53 antagonist MDM2
[6]
  effect on mRNA expression (MYC, MDM2, Wnt targets): upregulated all the Wnt targets including MYC and did not affect MDM2 mRNA expression
[12]
  DDR, p53, MDM2 and caspase 3 activation: augmented p53 and MDM2 protein expression

## CN(C)C/C=C/C(=O)Nc1ccc(C(=O)Nc2cccc(Nc3ncc(Cl)c(-c4c[nH]c5ccccc45)n3)c2)cc1 [THZ1]
[12]; MV4–11, 4 hr, single agent
  pSer2/5 CTD: reduced the pSer2/5 CTD
[12]
  DDR, p53, MDM2 and caspase 3 activation: little effect on DDR, p53, and caspase 3 activation

## Cn1ncc(-c2ccnc(N[C@H]3CC[C@H](N)CC3)n2)c1CC1CC1 [A14, (1R, 4R)-N^1-(4-(5-(cyclopropylmethyl)-1-methyl-1H-pyrazol-4-yl)pyrimidin-2-yl)cyclohexane-1,4-diamine]
[3]
  concentration highly effective in inducing leukemia cell apoptosis: ≤ 160 nM
Normal C57BL/6 mice; 5–10 mg/kg
  effect on hematopoiesis at 5–10 mg/kg: no adverse effect on hematopoiesis
Normal C57BL/6 mice; doses above 10 mg/kg
  effect on blood counts at doses above 10 mg/kg: transiently reduced the white blood cells (WBC) and platelet counts

## Cn1ncc(-c2nc(NC3CCC(NCc4cn[nH]c4)CC3)ncc2Cl)c1CC1CC1 [A75, (1R,4R)-N^1-((1H-pyrazol-4-yl)methyl)-N^4-(5-chloro-4-(5-(cyclopropylmethyl)-1-methyl-1H-pyrazol-4-yl)pyrimidin-2-yl)cyclohexane-1,4-diamine]
[3]
  concentration highly effective in inducing leukemia cell apoptosis: ≤ 160 nM

## CO[C@@H]1[C@H](N(C)C(=O)c2ccccc2)C[C@H]2O[C@]1(C)n1c3ccccc3c3c4c(c5c6ccccc6n2c5c31)C(=O)NC4 [midostaurin, reference compound]
[2]
  leukemia cell apoptosis: but not by A64 or midostaurin
